Source: PubChem
Sampled rows, rich in hits. Any-hit rate of the full collection: about 3.2%.
NR2E3 ag-1 = inhibitors of NR2E3-RetCOR corepressor binding, primary screen, NR2E3 agonist project, biochemical, TR-FRET, GST-NR2E3, biotin-RetCOR | Photoreceptor-specific nuclear receptor (Homo sapiens), Q9Y5X4 | 1536-well | inhibition of corepressor binding, % at 4.78 µM | 320,000 compounds, 0.12% hits;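 active means percent inhibition above the cutoff of mean plus 3 SD of all tested compounds, set per screening campaign, cut at about 20% in these data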;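 further: 0% = DMSO wells and 100% = biotin wells as full block of FRET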
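System: GST-tagged NR2E3 plus biotinylated RetCOR corepressor; Amount: 1.35 nM GST-tagged NR2E3 final; Dosing: single nominal compound dose of 4.8 µM; Schedule: 5 h incubation at 4 °C; Technique: TR-FRET with europium anti-GST and streptavidin-D2, 340 nm excitation; Controls: biotin wells as high control, 0.6% DMSO wells as low control.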
JMJD2C inh = inhibitors of GASC-1 histone demethylase, primary screen, biochemical, fluorescence, DELFIA europium. 330,000 compounds, 0.069% hits. inhibition, % at 2.35 µM. GST-JMJD2C(1-420) H3K9me3 demethylation. Lysine-specific demethylase 4C (Homo sapiens), Q9H3R0;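 active means more than half of a compound's replicate wells show inhibition beyond 50%, single wells judged on their own value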;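 further: signal counts dimethyl H3K9 product captured on neutravidin plate; 0% = median of DMSO wells and 100% = 0.3 times that DMSO median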
Target sequence (Q9H3R0 1-420 limits assumed): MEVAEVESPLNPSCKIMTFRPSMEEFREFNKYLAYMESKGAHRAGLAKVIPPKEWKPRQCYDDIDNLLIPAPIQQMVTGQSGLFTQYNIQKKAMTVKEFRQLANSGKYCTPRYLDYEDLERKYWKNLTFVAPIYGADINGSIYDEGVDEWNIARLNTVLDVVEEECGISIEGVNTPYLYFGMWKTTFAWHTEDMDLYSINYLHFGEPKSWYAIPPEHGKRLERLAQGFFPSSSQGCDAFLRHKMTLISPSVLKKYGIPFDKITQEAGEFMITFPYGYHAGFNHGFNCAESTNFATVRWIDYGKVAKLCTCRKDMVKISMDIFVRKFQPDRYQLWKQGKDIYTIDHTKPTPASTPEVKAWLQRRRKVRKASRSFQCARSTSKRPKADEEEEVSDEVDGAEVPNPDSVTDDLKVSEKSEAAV
NR2E3 ag-2 = NR2E3 agonists in two-hybrid cells, primary screen, cell-based, luminescence, CHO-S, Gal4-NCOR/VP16-NR2E3. luciferase. inhibition of corepressor binding, % at 3.98 µM. Photoreceptor-specific nuclear receptor (Homo sapiens), Q9Y5X4. 360,000 compounds, 0.35% hits;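 active means inhibition above the mean of all tested compounds plus 3 SD, cut at about 70% in these data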;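 further: 0% = DMSO with NR2E3 transfected cells and 100% = cells lacking NR2E3 construct; higher means lower luciferase signal from less NR2E3 corepressor binding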
DAX1 inh-1 = DAX1 (NR0B1) inhibitors, primary screen, cell-based, HEK293, Gal4-DAX1, luciferase luminescence | Nuclear receptor subfamily 0 group B member 1 (Homo sapiens), P51843 | HEK293 Gal4-DAX1 luciferase reporter | inhibition, % at 6.75 µM | 340,000 compounds, 0.99% hits;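 active means inhibition above the mean over all tested compounds plus 3 SD, cut at about 4.2% in these data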;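 further: 0% = DAX1-transfected cells with DMSO and 100% = empty-vector control cells with DMSO; inhibition shows as a rise in luminescence from relieved DAX1 repression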
Target sequence (P51843 207-470 limits assumed): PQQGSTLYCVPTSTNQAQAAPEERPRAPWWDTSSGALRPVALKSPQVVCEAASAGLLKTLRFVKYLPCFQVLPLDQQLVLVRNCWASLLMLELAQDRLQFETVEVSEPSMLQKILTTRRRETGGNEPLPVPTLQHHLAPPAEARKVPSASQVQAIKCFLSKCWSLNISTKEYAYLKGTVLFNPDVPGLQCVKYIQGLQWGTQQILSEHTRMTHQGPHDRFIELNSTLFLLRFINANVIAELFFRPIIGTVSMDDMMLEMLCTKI
SMARCA2 activ = SMARCA2 (BRM) function activators, primary screen, cell-based, luminescence, high throughput. MG213 cells, MMTV-luciferase reporter, dexamethasone, overnight. activation, % at 9.1 µM. 370,000 compounds, 1% hits. AID 652017, 2013; in the data active means activation above about 7.8%;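 further: 0% = vehicle wells and 100% = reference activator wells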
DAX1 inh-2 = DAX1 (NR0B1) inhibitors on StAR promoter, primary screen, cell-based, luminescence, SF-1 (NR5A1), full-length DAX-1; HEK293T StAR-luciferase reporter, SF-1/DAX-1 repression relief; inhibition, % at 6.8 µM; 370,000 compounds, 1.1% hits; AID 652010, 2013;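 active means inhibition above the mean over all tested compounds plus 3 SD, cut at about 3.6% in these data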;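 further: 0% = DAX-1 cells with DMSO and 100% = cells lacking DAX-1 with DMSO; higher inhibition means more luminescence from relief of DAX-1 repression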
An asterisk follows results filed as active.

How did C(=C\c1ccccc1)/CSc1nnc(COc2ccccc2)n1Cc1ccco1 do in these assays?
SMARCA2 activ: -2; DAX1 inh-2: -1

Results for Cc1nc(C(=O)NNC(=O)c2ccccc2)c(C(F)(F)F)o1 ?
NR2E3 ag-1: -4; JMJD2C inh: -1; NR2E3 ag-2: 1; DAX1 inh-1: 4.3*; SMARCA2 activ: -1; DAX1 inh-2: 0

What do the screens show for `O=C(Nc1cc([N+](=O)[O-])c2[nH]c(=O)c3ccccc3c2c1)C(F)(F)F`?
NR2E3 ag-2: 12; DAX1 inh-1: 1; SMARCA2 activ: -4; DAX1 inh-2: 3.9*

What do the screens show for `Cc1cc(NC(=O)c2ccccc2)ccc1NC(=O)c1ccccc1Cl`?
NR2E3 ag-1: -1; JMJD2C inh: 9; NR2E3 ag-2: -90; DAX1 inh-1: 0; SMARCA2 activ: -1; DAX1 inh-2: -1

Results for Cc1ccc(N2C(=O)N(CC(=O)Nc3ccc(C)cc3[N+](=O)[O-])C(=O)C2C)cc1 (stereo not given) ?
NR2E3 ag-1: 4; JMJD2C inh: 3; NR2E3 ag-2: -18; DAX1 inh-1: 1; SMARCA2 activ: 0; DAX1 inh-2: 3.6*

Results for CCCCNC(=O)C[C@H]1C[C@@]2(C(=O)OC)C(=C[C@H](COCc3ccccc3)O[C@@H]2C)N(Cc2cccc3ccccc23)C1=O ?
SMARCA2 activ: -5; DAX1 inh-2: -1

How did COc1ccc2nc(N(CCN(C)C)C(=O)c3ccc4ccccc4c3)sc2c1 do in these assays?
NR2E3 ag-1: -4; JMJD2C inh: -9; NR2E3 ag-2: 12; DAX1 inh-1: 0; SMARCA2 activ: -1; DAX1 inh-2: 0

What do the screens show for `CC1CN(C(=O)c2cccc(S(=O)(=O)N3CCN(c4ccc(F)cc4)CC3)c2)CC(C)O1` (stereo not given)?
NR2E3 ag-1: 1; JMJD2C inh: 15; NR2E3 ag-2: 14; DAX1 inh-1: -2; SMARCA2 activ: -1; DAX1 inh-2: -5

Results for CC(C)N1CCN(Cc2cccc(-c3ccco3)c2)CC1CCO (stereo not given) ?
NR2E3 ag-1: -2; JMJD2C inh: 1; NR2E3 ag-2: 7; DAX1 inh-1: 0; SMARCA2 activ: -2; DAX1 inh-2: 0

How did O=C(c1ccc(F)cc1Cl)N(Cc1ccccn1)CC1CCCO1 (stereo not given) do in these assays?
SMARCA2 activ: 3; DAX1 inh-2: 0

What do the screens show for `CC(C)c1cc(C(C)C)c(S(=O)(=O)NCC(=O)N2CCN(c3ncccn3)CC2)c(C(C)C)c1`?
SMARCA2 activ: -1; DAX1 inh-2: -1

How did c1ccc(-c2noc(-c3cccc4ccccc34)n2)cc1 do in these assays?
NR2E3 ag-1: -1; JMJD2C inh: -9; NR2E3 ag-2: -45; DAX1 inh-1: 3; SMARCA2 activ: 6; DAX1 inh-2: 3.7*

Results for Cc1ccc(NCCC(=O)c2cccs2)cc1C ?
NR2E3 ag-1: 2; JMJD2C inh: -3; NR2E3 ag-2: -59; DAX1 inh-1: 1; SMARCA2 activ: 3; DAX1 inh-2: 2

Results for Cc1cccc(C)c1NC(=O)Cn1nnc(-c2ccncc2)n1 ?
SMARCA2 activ: -2; DAX1 inh-2: 0

How did CCC[C@H]1CN(c2ccccc2)C(=O)[C@@H]1CC(=O)Nc1ccc(Br)cc1 do in these assays?
NR2E3 ag-2: -34; DAX1 inh-1: 7.8*; SMARCA2 activ: 0; DAX1 inh-2: 1

How did COC(=O)[C@]12C[C@H](CC(=O)NCC34CC5CC(CC(C5)C3)C4)C(=O)N(CCc3ccc(OC)c(OC)c3)C1=C[C@H](COCc1ccccc1)O[C@@H]2C do in these assays?
SMARCA2 activ: -3; DAX1 inh-2: -1

What do the screens show for `N#Cc1cc2cc(Cl)ccc2[nH]c1=O`?
NR2E3 ag-2: -6; SMARCA2 activ: -4; DAX1 inh-2: 4.1*

How did CC1CC(=S)Nc2ccccc2N1C(=O)Nc1ccccc1 (stereo not given) do in these assays?
NR2E3 ag-1: -1; JMJD2C inh: 3; NR2E3 ag-2: 18; DAX1 inh-1: 5.2*; SMARCA2 activ: -1; DAX1 inh-2: 0

What do the screens show for `COc1ccc(/C=C\C(=O)O[C@@H]2C(O)C(O[C@@H]3OC(C)[C@H](O[C@@H]4OCC(O[C@H]5O[C@H](CO)[C@@H](O)C(O)C5O)C(O)C4O)C(O)C3O)[C@H](OC(=O)[C@]34CCC(C)(C)C[C@@H]3C3=CCC5[C@@]6(C)CC(O)C(O[C@@H]7OC(CO)C(O)[C@H](O)[C@H]7O)[C@@](C)(C(=O)O)C6CC[C@@]5(C)[C@]3(CO)CC4)O[C@H]2C)cc1` (stereo not given in full)?
JMJD2C inh: 4; NR2E3 ag-2: 96*; DAX1 inh-1: 1

How did O=C(Oc1cccc2c(O)cccc12)c1ccccc1 do in these assays?
NR2E3 ag-1: -1; JMJD2C inh: -14; NR2E3 ag-2: -31; DAX1 inh-1: 0; SMARCA2 activ: 1; DAX1 inh-2: -1

What do the screens show for `COc1ccc(C=C2C(=O)OC(C)(C)OC2=O)cc1OC`?
NR2E3 ag-1: -5; JMJD2C inh: 3; NR2E3 ag-2: -1; DAX1 inh-1: 3; SMARCA2 activ: 0; DAX1 inh-2: 0

What do the screens show for `CSc1ccc(Cc2ccc(Cl)cc2Cl)nn1`?
NR2E3 ag-1: 1; JMJD2C inh: 2; NR2E3 ag-2: -65; DAX1 inh-1: 4.3*; SMARCA2 activ: 0; DAX1 inh-2: 1

How did O=C(NCCO)/C(=C/c1ccc2c(c1)OCO2)NC(=O)c1ccc(Br)cc1 do in these assays?
NR2E3 ag-1: 3; JMJD2C inh: -25; NR2E3 ag-2: -36; DAX1 inh-1: 4.5*; SMARCA2 activ: 1; DAX1 inh-2: 0

What do the screens show for `C=CCSC1=N/C(=C/c2ccsc2)C(=O)N1c1ccccc1`?
NR2E3 ag-1: -2; JMJD2C inh: 11; NR2E3 ag-2: 6; DAX1 inh-1: 5.0*; SMARCA2 activ: 4; DAX1 inh-2: 0

How did O=C(NC(=S)N1CCCCC1CO)c1cccs1 (stereo not given) do in these assays?
JMJD2C inh: 1; NR2E3 ag-2: 9; DAX1 inh-1: 6.5*; SMARCA2 activ: -3; DAX1 inh-2: 2

Results for Nn1c(SCC(=O)Nc2ccccc2-c2ccccc2)nnc1-c1cc(-c2ccccc2)n[nH]1 ?
SMARCA2 activ: -6; DAX1 inh-2: -1

Results for CCN1CCN(C(=S)c2ccc(O)cc2)CC1 ?
NR2E3 ag-1: 1; JMJD2C inh: 11; NR2E3 ag-2: 5; DAX1 inh-1: 7.5*; SMARCA2 activ: -4; DAX1 inh-2: 1
